Laboratory results published in publication PMC8897208 (Acta Pharmaceutica Sinica. B, 2021).

Key:
[1] = molecular target: T1, SIRT6 (Homo sapiens, UniProt Q8N6T7); assay: FDL assay of SIRT6 deacetylation on H3K9Ac peptide; assay type: biochemical
Outline: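 Recombinant SIRT6 was expressed in E. coli BL21 in LB with 100 μg/mL ampicillin at 37 °C. Expression was induced with 0.5 mmol/L IPTG at OD600 0.8, then grown 18 h at 16 °C and purified by an earlier method.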

[2] = molecular target: T1, SIRT6; assay: Biolayer interferometry; assay type: binding
[3] = molecular target: T1, SIRT6; assay: Enzymatic kinetic assays by HPLC; assay type: biochemical; conditions: for kcat (Ac-RHKK-Ac-AMC): varied Ac-RHKK-Ac-AMC, HPLC
[4] = molecular target: T1, SIRT6; assay: Competition assay between SIRT6 substrates and JYQ-42; assay type: biochemical; conditions: FDL competition assay
[5] = test system: SIRT6 mutants (Y5A, T57A, P62A, D63A, P67A, H68A, V70A, P80A, K81A, Y257A); assay: FDL assay on SIRT6 Pocket Z mutants; assay type: biochemical, human
Outline: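 SIRT6 point mutants were made by site-directed mutagenesis. Each plasmid was expressed separately in E. coli BL21 (LB, 100 μg/mL ampicillin, 37 °C), induced with 0.5 mmol/L IPTG at OD600 0.8 for 18 h at 16 °C, and purified as for wild type.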

[6] = molecular target: HDAC3 (Homo sapiens, UniProt O15379); assay: HDACs selectivity assay; assay type: biochemical
HDAC3, sequence (O15379 whole entry): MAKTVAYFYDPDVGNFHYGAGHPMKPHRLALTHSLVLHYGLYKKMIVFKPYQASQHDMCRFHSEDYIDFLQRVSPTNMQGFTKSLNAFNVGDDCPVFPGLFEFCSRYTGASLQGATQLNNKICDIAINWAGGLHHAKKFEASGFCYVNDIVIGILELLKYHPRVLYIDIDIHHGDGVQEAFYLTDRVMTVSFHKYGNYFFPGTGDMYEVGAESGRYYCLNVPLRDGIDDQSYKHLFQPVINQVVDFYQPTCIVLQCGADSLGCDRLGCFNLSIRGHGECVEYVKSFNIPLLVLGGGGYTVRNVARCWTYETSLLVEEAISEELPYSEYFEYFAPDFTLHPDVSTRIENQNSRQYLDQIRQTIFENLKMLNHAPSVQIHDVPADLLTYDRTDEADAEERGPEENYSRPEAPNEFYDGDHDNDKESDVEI
HDAC3, sequence (Q9Y618 395-489 partner limits assumed): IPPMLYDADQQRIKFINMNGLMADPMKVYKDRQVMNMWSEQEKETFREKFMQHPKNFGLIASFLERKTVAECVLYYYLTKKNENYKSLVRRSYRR
Outline: (§1)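 Enzyme selectivity panel was run by an outside contract lab to its standard assay protocols. IC50 values came from dose–response fitting of the data points. Each experiment was done independently at least three times.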

[7] = molecular target: HDAC4 (Homo sapiens, UniProt P56524); assay: HDACs selectivity assay; assay type: biochemical
HDAC4, sequence (P56524 whole entry): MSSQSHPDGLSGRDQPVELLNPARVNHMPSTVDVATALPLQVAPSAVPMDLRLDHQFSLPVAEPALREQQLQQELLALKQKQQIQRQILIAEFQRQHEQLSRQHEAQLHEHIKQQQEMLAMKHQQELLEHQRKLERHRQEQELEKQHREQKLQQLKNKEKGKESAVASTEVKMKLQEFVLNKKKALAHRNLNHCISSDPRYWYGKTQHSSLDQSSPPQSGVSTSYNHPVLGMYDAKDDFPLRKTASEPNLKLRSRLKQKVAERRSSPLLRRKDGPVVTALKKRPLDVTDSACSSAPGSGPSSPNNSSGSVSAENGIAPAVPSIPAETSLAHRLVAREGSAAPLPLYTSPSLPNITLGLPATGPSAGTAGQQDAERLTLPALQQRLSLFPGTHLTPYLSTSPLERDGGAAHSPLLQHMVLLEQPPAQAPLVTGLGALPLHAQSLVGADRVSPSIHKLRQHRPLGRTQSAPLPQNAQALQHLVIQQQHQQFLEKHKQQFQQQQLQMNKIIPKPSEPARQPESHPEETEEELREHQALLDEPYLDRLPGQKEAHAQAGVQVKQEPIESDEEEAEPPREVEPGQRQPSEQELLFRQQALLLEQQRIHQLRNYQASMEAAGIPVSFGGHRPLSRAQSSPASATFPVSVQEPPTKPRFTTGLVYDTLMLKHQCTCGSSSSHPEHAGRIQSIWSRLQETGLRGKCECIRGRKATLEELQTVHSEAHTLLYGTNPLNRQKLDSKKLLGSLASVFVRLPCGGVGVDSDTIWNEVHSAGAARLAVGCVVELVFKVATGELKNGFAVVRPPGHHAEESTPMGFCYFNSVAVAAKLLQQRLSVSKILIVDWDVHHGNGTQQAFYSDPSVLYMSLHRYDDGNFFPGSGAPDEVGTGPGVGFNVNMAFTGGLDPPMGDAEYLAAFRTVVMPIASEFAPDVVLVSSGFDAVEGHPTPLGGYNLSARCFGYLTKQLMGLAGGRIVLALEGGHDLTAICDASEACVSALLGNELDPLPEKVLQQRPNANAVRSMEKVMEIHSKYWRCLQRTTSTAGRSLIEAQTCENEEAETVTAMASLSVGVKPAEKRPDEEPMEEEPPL
Outline: as §1

[8] = molecular target: HDAC9 (Homo sapiens, UniProt Q9UKV0); assay: HDACs selectivity assay; assay type: biochemical
HDAC9, sequence (Q9UKV0 whole entry): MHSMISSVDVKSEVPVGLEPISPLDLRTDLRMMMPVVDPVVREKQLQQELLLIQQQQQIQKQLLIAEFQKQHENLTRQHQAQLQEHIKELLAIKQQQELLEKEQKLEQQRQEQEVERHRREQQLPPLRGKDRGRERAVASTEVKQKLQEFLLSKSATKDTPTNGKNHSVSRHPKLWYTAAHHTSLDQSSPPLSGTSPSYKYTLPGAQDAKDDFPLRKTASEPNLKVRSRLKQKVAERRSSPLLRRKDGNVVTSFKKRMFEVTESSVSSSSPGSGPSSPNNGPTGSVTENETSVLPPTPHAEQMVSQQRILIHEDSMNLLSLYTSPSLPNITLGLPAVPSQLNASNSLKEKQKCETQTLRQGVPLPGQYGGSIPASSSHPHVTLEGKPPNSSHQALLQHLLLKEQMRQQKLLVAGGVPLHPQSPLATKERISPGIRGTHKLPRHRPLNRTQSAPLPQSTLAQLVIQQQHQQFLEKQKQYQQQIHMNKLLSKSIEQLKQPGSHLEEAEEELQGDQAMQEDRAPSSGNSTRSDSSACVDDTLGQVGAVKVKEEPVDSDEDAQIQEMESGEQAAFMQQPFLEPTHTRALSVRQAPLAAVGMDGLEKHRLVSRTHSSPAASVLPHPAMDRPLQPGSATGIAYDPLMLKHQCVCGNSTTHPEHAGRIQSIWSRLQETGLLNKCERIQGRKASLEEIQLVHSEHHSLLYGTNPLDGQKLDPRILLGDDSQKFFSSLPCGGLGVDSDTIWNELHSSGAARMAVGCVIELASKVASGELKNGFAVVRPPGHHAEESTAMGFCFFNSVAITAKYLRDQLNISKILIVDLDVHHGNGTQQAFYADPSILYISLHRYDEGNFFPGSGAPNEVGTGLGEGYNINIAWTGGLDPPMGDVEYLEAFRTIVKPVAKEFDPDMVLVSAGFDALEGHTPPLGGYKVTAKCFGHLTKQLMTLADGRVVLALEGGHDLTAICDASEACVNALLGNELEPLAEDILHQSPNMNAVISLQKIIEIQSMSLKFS
Outline: as §1

[9] = molecular target: T2, HDAC10 (Homo sapiens, UniProt Q969S8); assay: HDACs selectivity assay; assay type: biochemical
T2 sequence (Q969S8 1-669): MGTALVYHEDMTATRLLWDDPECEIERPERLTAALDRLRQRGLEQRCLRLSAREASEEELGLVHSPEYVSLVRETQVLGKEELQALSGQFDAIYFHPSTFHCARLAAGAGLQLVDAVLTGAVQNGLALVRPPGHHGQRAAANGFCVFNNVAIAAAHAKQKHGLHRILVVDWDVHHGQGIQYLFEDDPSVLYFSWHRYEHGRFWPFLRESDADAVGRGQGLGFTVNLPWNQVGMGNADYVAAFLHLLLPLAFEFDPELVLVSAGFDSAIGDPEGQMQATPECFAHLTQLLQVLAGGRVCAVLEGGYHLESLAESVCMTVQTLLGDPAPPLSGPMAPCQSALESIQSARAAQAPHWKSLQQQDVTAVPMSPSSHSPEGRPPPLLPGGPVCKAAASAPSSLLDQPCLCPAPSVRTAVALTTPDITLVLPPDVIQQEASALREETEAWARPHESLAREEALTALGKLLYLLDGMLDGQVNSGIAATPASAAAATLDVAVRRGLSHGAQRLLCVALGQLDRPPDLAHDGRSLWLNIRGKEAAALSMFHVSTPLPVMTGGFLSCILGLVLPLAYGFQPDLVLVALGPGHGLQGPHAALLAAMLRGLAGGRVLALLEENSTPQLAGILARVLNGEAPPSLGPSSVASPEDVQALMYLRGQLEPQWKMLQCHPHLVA
Outline: as §1

[10] = molecular target: T3, SIRT3 (Homo sapiens, UniProt Q9NTG7); assay: HDACs selectivity assay; assay type: biochemical
T3 sequence (Q9NTG7 1-399): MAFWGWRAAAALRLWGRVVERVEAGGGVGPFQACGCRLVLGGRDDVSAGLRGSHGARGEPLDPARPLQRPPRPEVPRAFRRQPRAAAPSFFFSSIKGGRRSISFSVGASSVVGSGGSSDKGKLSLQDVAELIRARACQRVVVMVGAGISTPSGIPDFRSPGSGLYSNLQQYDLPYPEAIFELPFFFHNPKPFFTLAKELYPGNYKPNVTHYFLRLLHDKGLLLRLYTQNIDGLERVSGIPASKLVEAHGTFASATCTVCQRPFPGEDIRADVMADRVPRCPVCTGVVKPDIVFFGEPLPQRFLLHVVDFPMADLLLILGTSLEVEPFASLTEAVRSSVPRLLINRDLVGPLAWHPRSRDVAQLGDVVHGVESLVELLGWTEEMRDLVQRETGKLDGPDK
Outline: as §1

[11] = molecular target: T4, SIRT5 (residues 34–302) (Homo sapiens, UniProt Q9NXA8); assay: Selectivity FDL deacetylation assay; assay type: biochemical
T4 sequence (Q9NXA8 34-302): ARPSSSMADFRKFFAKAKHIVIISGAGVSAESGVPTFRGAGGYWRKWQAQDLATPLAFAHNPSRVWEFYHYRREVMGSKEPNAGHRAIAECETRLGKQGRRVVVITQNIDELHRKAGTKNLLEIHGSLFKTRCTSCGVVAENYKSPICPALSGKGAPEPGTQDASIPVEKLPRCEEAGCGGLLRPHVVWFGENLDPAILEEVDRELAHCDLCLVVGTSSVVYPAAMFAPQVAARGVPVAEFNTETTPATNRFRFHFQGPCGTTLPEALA

[12] = test system: MiaPaCa-2 cells; assay: Western blot of SIRT6 substrates H3K9Ac, H3K18Ac, H3K56Ac; assay type: cell-based; conditions: MiaPaCa-2, different concentrations of JYQ-42, Western blot
Outline: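 BXPC-3 cells were grown in RPMI1640 and MiaPaCa-2 cells in DMEM, each with 10% FBS and penicillin/streptomycin, at 37 °C under 5% CO2. Both lines were STR-verified. Cells took test compound at 0, 10, 20 or 40 μmol/L for 24 or 48 h and were lysed in 1× SDS loading buffer. Proteins were separated on 12% SDS-PAGE and transferred to PVDF. Blocking used Tris-NaCl pH 7.5 with Tween-20 and 5% milk. Detection was chemiluminescent (HRP), with β-actin as loading control.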

[13] = test system: MiaPaCa-2 cells; assay: Migration assay with xCELLigence RTCA-DP; assay type: cell-based; conditions: effect even at 5 μmol/L
[14] = test system: BXPC-3 cells; assay: Proliferation assay; assay type: cell-based; conditions: BXPC-3, up to 20 μmol/L, 48 h, CCK-8
[15] = test system: BXPC-3 cells; assay: Migration assay by wound healing; assay type: cell-based; conditions: for relative migration rate (wound healing): control ~0.60

T1 sequence (Q8N6T7 whole entry): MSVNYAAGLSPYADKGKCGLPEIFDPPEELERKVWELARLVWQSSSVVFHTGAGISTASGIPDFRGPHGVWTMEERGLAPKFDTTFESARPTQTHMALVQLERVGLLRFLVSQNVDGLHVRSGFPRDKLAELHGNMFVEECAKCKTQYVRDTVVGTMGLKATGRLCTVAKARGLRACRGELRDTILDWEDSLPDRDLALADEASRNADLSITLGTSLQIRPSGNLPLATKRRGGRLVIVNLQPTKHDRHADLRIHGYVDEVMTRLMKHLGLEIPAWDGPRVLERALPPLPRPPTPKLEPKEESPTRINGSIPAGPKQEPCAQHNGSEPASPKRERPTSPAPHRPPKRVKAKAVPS

- inhibition ratio at 50 μmol/L on H3K9Ac [1]: 90.7%
- Kd [2]: 13.2 µM
- inhibition mode ([3]; Lineweaver–Burk analysis towards NAD^+ and Ac-RHKK-Ac-AMC): non-competitive inhibitor
- kcat (Ac-RHKK-Ac-AMC) ([3]; SIRT6 with 1 μmol/L JYQ-42): 33.65 × 10^−4 S^−1
- kcat (Ac-RHKK-Ac-AMC) ([3]; SIRT6 with 3 μmol/L JYQ-42): 22.12 × 10^−4 S^−1
- kcat (Ac-RHKK-Ac-AMC) ([3]; SIRT6 with 10 μmol/L JYQ-42): 13.86 × 10^−4 S^−1
- effect of increasing NAD^+ or Ac-RHKK-Ac-AMC on the inhibition [4]: did not interfere with the inhibition
- IC50 values on SIRT6 mutants ([5]; Y5A, T57A, P62A, D63A, P67A, H68A, V70A, P80A, K81A, Y257A versus wild type): increased
- IC50 [6]: > 100 µM
- IC50 [7]: > 100 µM
- IC50 [8]: > 100 µM
- IC50 [9]: > 100 µM
- IC50 [10]: > 100 µM
- IC50 [11]: > 100 µM
Compound: Nc1nonc1-n1cc(C(=O)N/N=C/c2cc(Cl)cc(C(F)(F)F)c2)nn1 [JYQ-42]
- inhibition of SIRT6 deacetylation, T57A and H68A mutants ([5]; mutations T57A and H68A): completely disrupted JYQ-42 inhibition
- levels of H3K9Ac, H3K18Ac and H3K56Ac [12]: increased the levels of H3K9Ac, H3K18Ac and H3K56Ac in a dose-dependent manner
- migration of pancreatic cancer cells (RTCA cell index) [13]: dramatically attenuated
- cell growth [14]: no significant impact on cell growth
- relative migration rate (wound healing) ([15]; BXPC-3, 10 μmol/L JYQ-42, 24 h): ~ 0.3
- relative migration rate (wound healing) ([15]; BXPC-3, 20 μmol/L JYQ-42, 24 h): ~ 0.24
- relative migration rate (wound healing) ([15]; BXPC-3, 40 μmol/L JYQ-42, 24 h): ~ 0.10
- migration with ADPr co-treatment (wound healing) ([15]; BXPC-3, 40 μmol/L JYQ-42 in the presence of 0.5 mmol/L ADPr): no influence on the migration
